Assays:
[1] = Metabolic stability in rat intestine S9 fraction assessed as compound remaining at 10 uM after 60 mins by HPLC analysis in presence of NADP; assay type: ADME, tissue-based; settings: read-out: Stability
Summary of the method: (§1)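 Rat liver or intestinal S9 at 1 mg/mL final in 50 mM potassium phosphate, with or without NADPH-regenerating system (final 1.3 mM NADP, 3.3 mM glucose-6-phosphate, 0.4 U/mL G6P dehydrogenase, 3.3 mM MgCl2). Preincubated 10 min at 37 °C with shaking, started with compound at 10 μM final. Samples taken at 0 and 60 min, quenched in cold acetonitrile, centrifuged, and parent disappearance measured by HPLC.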

[2] = Metabolic stability in dog intestine S9 fraction assessed as compound remaining at 10 uM after 60 mins by HPLC analysis in presence of NADP; assay type: ADME, tissue-based, Canis lupus familiaris; settings: read-out: Stability
Summary of the method: (§2)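 Liver or intestinal S9 at final 1 mg/mL in 50 mM potassium phosphate, with or without NADPH-regenerating system (1.3 mM NADP, 3.3 mM glucose-6-phosphate, 0.4 U/mL G6PDH, 3.3 mM MgCl₂); 10 min preincubation at 37 °C; compound at final 10 μM; samples at start and 60 min quenched in cold acetonitrile, centrifuged, HPLC; % parent remaining.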

[3] = system: Hepatitis C virus; assay: Antiviral activity against HCV1b infected in human HuH7 cells assessed as inhibition of viral replication after 48 hrs by luciferase reporter gene assay; assay type: functional, organism-based, Hepacivirus hominis; settings: genotype 1b, Huh-7, 48 h
Summary of the method: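 Huh7 cells carrying genotype 1b bicistronic subgenomic replicon, seeded 2 × 10⁴/well without G-418; compounds added 18-24 h later, 48 h exposure; 3× or 4× serial dilutions over 0.0001-10 μM in triplicate/quadruplicate; Renilla luciferase read-out versus untreated cells; EC₅₀ by four-parameter sigmoidal nonlinear regression; at least three independent assays.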

[4] = Metabolic stability in mouse plasma assessed as compound remaining at 1 ug/ml after 30 mins; assay type: ADME, cell-free; settings: read-out: Stability
[5] = Cytotoxicity against human HuH7 cells after 72 hrs by celltiter-glo assay; assay type: cell-based, Huh-7
Summary of the method: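 Replicon 1b Huh7 cells seeded 2 × 10⁴/well; after 24 h, 11 serial 2× dilutions from 100 μM (three repeats each) with no-compound control; 72 h at 37 °C, CO₂, log-phase growth; viability by CellTiter-Glo luminescence; CC₅₀ = concentration giving 50% signal.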

[6] = Metabolic stability in dog liver S9 fraction assessed as compound remaining at 10 uM after 60 mins by HPLC analysis in presence of NADP; assay type: ADME, subcellular, Canis lupus familiaris; settings: read-out: Stability; summary of the method: as §2
[7] = Metabolic stability in cynomolgus monkey liver S9 fraction assessed as compound remaining at 10 uM after 60 mins by HPLC analysis in absence of NADP; assay type: ADME, subcellular, Macaca fascicularis; settings: read-out: Stability; summary of the method: as §2
[8] = Metabolic stability in dog liver S9 fraction assessed as compound remaining at 10 uM after 60 mins by HPLC analysis in absence of NADP; assay type: ADME, subcellular, Canis lupus familiaris; settings: read-out: Stability; summary of the method: as §2
[9] = Metabolic stability in rat liver S9 fraction assessed as compound remaining at 10 uM after 60 mins by HPLC analysis in presence of NADP; assay type: ADME, subcellular; settings: read-out: Stability; summary of the method: as §1
[10] = Metabolic stability in rat liver S9 fraction assessed as compound remaining at 10 uM after 60 mins by HPLC analysis in absence of NADP; assay type: ADME, subcellular; settings: read-out: Stability; summary of the method: as §1
[11] = Metabolic stability in human liver S9 fraction assessed as compound remaining at 10 uM after 60 mins by HPLC analysis in absence of NADP; assay type: ADME, subcellular; settings: read-out: Stability; summary of the method: as §2
[12] = Metabolic stability in dog intestine S9 fraction assessed as compound remaining at 10 uM after 60 mins by HPLC analysis in absence of NADP; assay type: ADME, tissue-based, Canis lupus familiaris; settings: read-out: Stability; summary of the method: as §2
[13] = Metabolic stability in human intestine S9 fraction assessed as compound remaining at 10 uM after 60 mins by HPLC analysis in absence of NADP; assay type: ADME, tissue-based; settings: read-out: Stability; summary of the method: as §2
[14] = Metabolic stability in human liver S9 fraction assessed as compound remaining at 10 uM after 60 mins by HPLC analysis in presence of NADP; assay type: ADME, subcellular; settings: read-out: Stability; summary of the method: as §2
[15] = Metabolic stability in cynomolgus monkey liver S9 fraction assessed as compound remaining at 10 uM after 60 mins by HPLC analysis in presence of NADP; assay type: ADME, subcellular, Macaca fascicularis; settings: read-out: Stability; summary of the method: as §2
[16] = Metabolic stability in human intestine S9 fraction assessed as compound remaining at 10 uM after 60 mins by HPLC analysis in presence of NADP; assay type: ADME, tissue-based; settings: read-out: Stability; summary of the method: as §2
[17] = Metabolic stability in cynomolgus monkey intestine S9 fraction assessed as compound remaining at 10 uM after 60 mins by HPLC analysis in absence of NADP; assay type: ADME, tissue-based, Macaca fascicularis; settings: read-out: Stability; summary of the method: as §2
[18] = Metabolic stability in rat intestine S9 fraction assessed as compound remaining at 10 uM after 60 mins by HPLC analysis in absence of NADP; assay type: ADME, tissue-based; settings: read-out: Stability; summary of the method: as §1
[19] = Metabolic stability in cynomolgus monkey intestine S9 fraction assessed as compound remaining at 10 uM after 60 mins by HPLC analysis in presence of NADP; assay type: ADME, tissue-based, Macaca fascicularis; settings: read-out: Stability; summary of the method: as §2
[20] = Cmax in ICR mouse plasma at 50 mg/kg, po by LC-MS/MS analysis; assay type: ADME, organism-based; set-up: dose 50 mg/kg, route oral
[21] = system: Liver; assay: Dose normalized AUC in ICR mouse liver at 50 mg/kg, po by LC-MS/MS analysis; assay type: ADME, organism-based; set-up: dose 50 mg/kg, route oral; settings: in vivo
[22] = system: Liver; assay: AUC (0 to 6 hrs) in ICR mouse liver at 50 mg/kg, po by LC-MS/MS analysis; assay type: ADME, organism-based; set-up: time < 6 hr, dose 50 mg/kg, route oral; settings: in vivo
[23] = system: Plasma; assay: Dose normalized AUC in ICR mouse plasma at 50 mg/kg, po by LC-MS/MS analysis; assay type: ADME, organism-based; set-up: dose 50 mg/kg, route oral; settings: in vivo
[24] = Metabolic stability in cynomolgus monkey liver S9 fraction assessed as compound remaining at 10 uM after 30 mins by HPLC analysis in presence of NADP; assay type: ADME, subcellular, Macaca fascicularis; settings: read-out: Stability
[25] = Metabolic stability in cynomolgus monkey liver S9 fraction assessed as compound remaining at 10 uM after 30 mins by HPLC analysis in absence of NADP; assay type: ADME, subcellular, Macaca fascicularis; settings: read-out: Stability
[26] = Metabolic stability in cynomolgus monkey intestine S9 fraction assessed as compound remaining at 10 uM after 30 mins by HPLC analysis in absence of NADP; assay type: ADME, tissue-based, Macaca fascicularis; settings: read-out: Stability
[27] = Metabolic stability in cynomolgus monkey intestine S9 fraction assessed as compound remaining at 10 uM after 30 mins by HPLC analysis in presence of NADP; assay type: ADME, tissue-based, Macaca fascicularis; settings: read-out: Stability
[28] = Metabolic stability in mouse plasma assessed as compound remaining at 1 ug/ml after 4 hrs; assay type: ADME, cell-free; settings: read-out: Stability

Row | SMILES | remaining at 1 h, 10 µM [1] [%] | remaining at 1 h, 10 µM [2] [%] | EC50 [3] [nM] | remaining at 0.5 h, 1 ug/ml [4] [%] | CC50 at 72 h [5] [nM] | remaining at 1 h, 10 µM [6] [%] | remaining at 1 h, 10 µM [7] [%] | remaining at 1 h, 10 µM [8] [%] | remaining at 1 h, 10 µM [9] [%] | remaining at 1 h, 10 µM [10] [%] | remaining at 1 h, 10 µM [11] [%] | remaining at 1 h, 10 µM [12] [%] | remaining at 1 h, 10 µM [13] [%] | remaining at 1 h, 10 µM [14] [%] | remaining at 1 h, 10 µM [15] [%] | remaining at 1 h, 10 µM [16] [%] | remaining at 1 h, 10 µM [17] [%] | remaining at 1 h, 10 µM [18] [%] | remaining at 1 h, 10 µM [19] [%] | Cmax [20] [ng/mL] | further results
1 | CC(C)OC(=O)[C@H](C)NP(=O)(OC[C@H]1O[C@@H](n2cnc3c(=O)[nH]c(N)nc32)[C@](C)(O)[C@@H]1O)Oc1cccc2ccccc12 (some centres not stated) | 77 | 66 | 170 | 14 | > 100000 | 81 | 86 | 91 | 25 | 28 | 41 | 68 | 85 | 27 | 0 | 65 | 87 | 76 | 48 | – | –
2 | C[C@H](NP(=O)(OC[C@H]1O[C@@H](n2cnc3c(=O)[nH]c(N)nc32)[C@](C)(O)[C@@H]1O)Oc1cccc2ccccc12)C(=O)OCC(C)(C)C (some centres not stated) | 57 | 42 | 57 | 0.3 | > 100000 | 49 | 88 | 87 | 5 | 31 | 59 | 56 | 49 | 7 | 16 | 28 | 68 | 86 | 20 | 262 | AUC [21]: 32 ng·h/g; AUC [22]: 1584 ng·h/g; AUC [23]: 38 ng·h/mL
3 | C[C@H](NP(=O)(OC[C@H]1O[C@@H](n2cnc3c(=O)[nH]c(N)nc32)[C@](C)(O)[C@@H]1O)Oc1ccc2ccccc2c1)C(=O)OCc1ccccc1 (some centres not stated) | – | 23 | 170 | 0.7 | > 50000 | 33 | – | 28 | – | – | 29 | 27 | 23 | 14 | – | 24 | – | – | – | – | –
4 | CC(C)[C@H](NP(=O)(OC[C@H]1O[C@@H](n2cnc3c(=O)[nH]c(N)nc32)[C@](C)(O)[C@@H]1O)Oc1cccc2ccccc12)C(=O)OCc1ccccc1 (some centres not stated) | 65 | 56 | 760 | 89 | > 100000 | 56 | – | 75 | 8 | 62 | 78 | 72 | 70 | 0 | – | 24 | – | 81 | – | 504 | remaining at 0.5 h, 10 µM [24]: 0%; remaining at 0.5 h, 10 µM [25]: 77%; AUC [21]: 97 ng·h/g; remaining at 0.5 h, 10 µM [26]: 77%; AUC [22]: 1940 ng·h/g; AUC [23]: 40 ng·h/mL; remaining at 0.5 h, 10 µM [27]: 25%; remaining at 4 h, 1 ug/ml [28]: 66%
